Tests used:
Details in all cases: Homo sapiens
[1] = substrate: CCCC[C@@H](C(=O)Nc1ccc2c(C)c(CC(=O)O)c(=O)oc2c1)n1cc([C@@](C)(NC(=O)c2ccccc2)C2CCCCC2)nn1; assay: (§1) Binding affinity to cathepsin S
In short: (§2)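 Cathepsin S at 0.6 nM in pH 6.1 100 mM sodium phosphate with 100 mM NaCl, 1 mM DTT, 1 mM EDTA and 0.001% Tween-20. Enzyme preincubated 5 min at 37 °C with five inhibitor concentrations (10-90% inhibition), in duplicate. Cbz-Leu-Arg-AMC added at 5 and 2.5 µM, then AMC read (ex 355/em 450 nm) over 5 min. Ki by Dixon method.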

[2] = substrate: CCCC[C@@H](C(=O)Nc1ccc2c(C)c(CC(=O)O)c(=O)oc2c1)n1cc([C@@](C)(NC(=O)c2ccsc2)C(C)C)nn1; assay: as §1; in short: as §2
[3] = substrate: CCCC[C@@H](C(=O)Nc1ccc2c(C)c(CC(=O)O)c(=O)oc2c1)n1cc([C@@](C)(NC(=O)c2ccsc2)C2CCC(C)CC2)nn1; assay: as §1; in short: as §2
[4] = substrate: CCCC[C@@H](C(=O)Nc1ccc2c(C)c(CC(=O)O)c(=O)oc2c1)n1cc([C@@](C)(NC(=O)c2ccsc2)C2CCCCC2)nn1; assay: as §1; in short: as §2
[5] = substrate: CCCC[C@@H](C(=O)Nc1ccc2c(C)c(CC(=O)O)c(=O)oc2c1)n1cc([C@@](C)(NC(=O)c2ccccc2)C(C)C)nn1; assay: as §1; in short: as §2

B1: Cathepsin S (Homo sapiens), P25774 (protein)
chain: MKRLVCVLLVCSSAVAQLHKDPTLDHHWHLWKKTYGKQYKEKNEEAVRRLIWEKNLKFVMLHNLEHSMGMHSYDLGMNHLGDMTSEEVMSLMSSLRVPSQWQRNITYKSNPNRILPDSVDWREKGCVTEVKYQGSCGACWAFSAVGALEAQLKLKTGKLVSLSAQNLVDCSTEKYGNKGCNGGFMTTAFQYIIDNKGIDSDASYPYKAMDQKCQYDSKYRAATCSKYTELPYGREDVLKEAVANKGPVSVGVDARHPSFFLYRSGVYYEPSCTQNVNHGVLVVGYGDLNGKEYWLVKNSWGHNFGEEGYIRMARNKGNHCGIASFPSYPEI
- Km [1]: 57 µM
- Km [2]: 300 µM
- Km [3]: 17 µM
- Km [4]: 13 µM
- Km [5]: 410 µM

Source: ChEMBL document CHEMBL1137397, “Identification of selective, nonpeptidic nitrile inhibitors of cathepsin s using the substrate activity screening method” (J Med Chem, 2006)
